Assay results of several laboratories.
Each line is one published result; the experiments were not run side by side.
Effect on: cell growth or viability

| Structure (SMILES) | cell line | method | tested at | time | quantity | result |
| --- | --- | --- | --- | --- | --- | --- |
| CC#CC(=O)N1CC[C@@H](n2cc(-c3ccc(Oc4c(F)cccc4F)cc3)c3c(N)n[nH]c(=O)c32)C1 | JeKo-1 | ATP luminescence |  | 72 h | GI50 | 4.88 µM |
| O=C1Nc2ccccc2/C1=N/NC(=O)c1cc2ccccc2[nH]1 | ZR75 |  | 30 µM |  | inhibition | 57.7% |
| COc1ccc2c(c1)C(=NNc1nnc(Cc3ccccc3)c3ccccc13)C(=O)N2 | ZR75 |  | 30 µM |  | inhibition | 30.9% |
| CNC(=O)c1cc(Oc2ccc(NC(=O)Nc3ccc(Cl)c(C(F)(F)F)c3)cc2)ccn1 | WM 266-4 | MTT | 6.3 µM | 48 h | viability | 50.7% |
| O=C(Nc1ccc(C(F)(F)F)cc1)Nc1cccc(C(=O)Nc2ccc3[nH]ncc3c2)c1 | KM12 | ATP luminescence |  | 72 h | IC50 | 33.5 µM |
| Cc1ccc(C(CS(=O)(=O)c2ccccc2)=NNc2nc(-c3ccc(OCCCCOc4ccc(-c5csc(NN=C(CS(=O)(=O)c6ccccc6)c6ccc(C)cc6)n5)cc4)cc3)cs2)cc1 | WM 266-4 | MTT | 25 µM | 48 h | viability | 48.8% |
| COc1ccc(-c2nc(NN=C3C(=O)Nc4ccc(Br)cc43)c3ccccc3n2)cc1OC | ZR75 |  | 10 µM |  | inhibition | 78.8% |
| CN1C(=O)/C(=N\NC(=O)c2cc3ccccc3[nH]2)c2ccccc21 | ZR75 |  | 30 µM |  | inhibition | 73.1% |
| NC(=S)NN=C(CS(=O)(=O)c1ccccc1)c1ccc(F)cc1 | WM 266-4 | MTT | 0.4 µM | 48 h | viability | 58% |
| COc1cc2ncnc(NN=C3C(=O)Nc4ccccc43)c2cc1OC | ZR75 |  | 30 µM |  | inhibition | 50.4% |
| C=CC(=O)N1CCC[C@@H](n2nc(-c3ccc(Oc4ccccc4)cc3)c3c(N)ncnc32)C1 | KMS-12-BM |  |  | 48 h | GI50 | > 10 µM |
| CCN(CC)CCNC(=O)c1c(C)[nH]c(/C=C2\C(=O)Nc3ccc(F)cc32)c1C | ZR75 |  | 30 µM |  | inhibition | 90.7% |
| Cc1ccc(C(CS(=O)(=O)c2ccccc2)=NNC2=NC(=O)C(=NNc3ccccc3)S2)cc1 | WM 266-4 | MTT | 100 µM | 48 h | viability | 35.7% |
| CN1C(=O)/C(=N\NC(=O)c2cc3ccccc3[nH]2)c2cc(Br)ccc21 | ZR75 |  | 30 µM |  | inhibition | 90.2% |
| CC(C)(C)c1nc(-c2cccc(NS(=O)(=O)c3c(F)cccc3F)c2F)c(-c2ccnc(N)n2)s1 | WM 266-4 | MTT | 25 µM | 48 h | viability | 47.7% |
| O=C(Cc1ccc(C(F)(F)F)cc1)Nc1cccc(C(=O)Nc2ccc3[nH]ncc3c2)c1 | KM12 | ATP luminescence |  | 72 h | IC50 | 48.4 µM |
| O=C1Nc2ccc(F)cc2/C1=N/NC(=O)c1cc2ccccc2[nH]1 | ZR75 |  | 30 µM |  | inhibition | 40% |
| COc1ccc(C2=Nn3c(NN=C4C(=O)Nc5ccc(OC)cc54)nnc3SC2)cc1 | SR | SRB | 10 µM |  | inhibition | 36% |
| O=C1Nc2ccccc2C1=NNc1nnc(Cc2ccccc2)c2ccccc12 | ZR75 |  | 30 µM |  | inhibition | 54.3% |
| COc1ccc2c(c1)/C(=N/NC(=O)c1cc3ccccc3[nH]1)C(=O)N2C | ZR75 |  | 30 µM |  | inhibition | 82.5% |
| COc1cc2ncnc(NN=C3C(=O)Nc4ccc(C)cc43)c2cc1OC | ZR75 |  | 30 µM |  | inhibition | 40.4% |
| Cc1ccc(C(CS(=O)(=O)c2ccccc2)=NN=C2N=C(c3ccc(Br)cc3)CS2)cc1 | WM 266-4 | MTT | 0.4 µM | 48 h | viability | 63.8% |
| Cn1c(=O)c(NN=C2C(=O)Nc3ccccc32)nc2ccccc21 | ZR75 |  | 30 µM |  | inhibition | 52.1% |
| O=C(Nc1ccc(OC(F)(F)F)cc1)Nc1cccc(C(=O)Nc2ccc3[nH]ncc3c2)c1 | KM12 | ATP luminescence |  | 72 h | IC50 | 43.3 µM |
| Cc1ccc2c(c1)C(=NNc1nc3ccccc3n(C)c1=O)C(=O)N2 | ZR75 |  | 30 µM |  | inhibition | 71% |
| COc1cccc(Oc2ccccc2NC(=O)CNC(=O)c2cccc3ccccc23)c1 | KM12 | SRB |  | 48 h | GI50 | 0.191 µM |
| S=C([S][Au-][P+](CCCCCC[P+]([Au-][S]C(=S)n1cccn1)(c1ccccc1)c1ccccc1)(c1ccccc1)c1ccccc1)n1cccn1 | KM12 |  |  |  | GI50 | 0.434 µM |
